MT stabilizer: microtubule stabilizers in HeLa cells, primary screen, imaging, high-content imaging. HeLa tubulin immunostaining HCS, 24 h; share of cells brighter than vehicle mean+2SD. % tubulin-high responders, % at 10 µM. 200,000 compounds, 0.83% hits;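 active = plate Z-score above 3 for both tubulin-high and condensed-nucleus cell shares, with cell loss under 80%, at 10 µM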;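 note: anti alpha tubulin signal scored within the nucleus-defined area of each cell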
bCat nuc transl: modulators of beta-catenin nuclear translocation, primary screen, imaging, HeLa cells, immunofluorescence, high-content; nuclear translocation activity, % at 5 µM; 190,000 compounds, 0.3% hits; AID 1665, 2009;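 active = nuclear translocation activity above 50% at 5 µM, with a well cell count of 50 or more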;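 note: per-cell ratio of nuclear to cytoplasmic median beta-catenin stain intensity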
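Signal – beta-catenin immunofluorescence imaging with DAPI · Test system – human HeLa cell line · Dosing – 5 µM primary single dose, 0.1% DMSO, 0.02–20 µM confirmation series · Measure – % activation, nuclear-to-cytoplasmic median beta-catenin signal ratio per cell · Incubation – 24 h compound exposure at 37°C, 5% CO2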
HSV replic up: enhancers of HSV replication in host cells, fold increase, host cell viability | 220,000 compounds, 0.005% hits | HSV replication augmentation in cells | maximum fold increase; in the data active = maximum fold increase above about 1.5; tested in PC3 cells
L major viab: Leishmania major promastigote growth inhibition, primary screen; Leishmania major promastigotes, resazurin fluorescence viability; inhibition, % at 10 µM; 200,000 compounds, 9% hits; in the data active = inhibition above about 50%;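 note: promastigotes grown with compound for 44 hours at 28 °C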
Dynein cargo inh: inhibitors of GR-EGFP nuclear translocation, primary screen, dynein cargo transport inhibitor project, imaging, high-content, 3617.4 mouse cells | test concentration mostly 20 µM; stimulated with dexamethasone, 1 µM; stronger effect = lower value | z-score, hits read low | 220,000 compounds, 0.47% hits | AID 1381, 2008;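 active = plate z-score of nuclear minus cytoplasmic receptor signal below a set negative limit, without overly bright fluorescence or cell loss, cut at about -3.5 in these data, passing the limit was not always enough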;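 note: z-score of nuclear minus cytoplasmic ring GR-EGFP intensity difference per well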
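Buffer or medium: tet-free medium with charcoal-stripped serum / Also added: dexamethasone agonist, 1.0 µM final, for 30 min / Timing: induction 48 h, compound 1 h, agonist 30 min / Measured by: high-content fluorescence imaging after fixation / Read-out: nuclear-to-cytoplasmic GR-EGFP distribution per well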
Large screens that a line does not name were inactive. This is a sample that favours compounds with a hit; in the whole collection about 8.9% have one here.

O=C(O)c1cccc(NC(=O)C2CC(=O)N(Cc3ccccc3)C2)c1 (stereo not given)	none
Cc1ccc(CNC(=O)Cc2ccc(-n3cccc3)cc2)cc1	none
C=CCc1cc(Cl)ccc1OCCOCCN(C)C	L major viab 100
CC1=C(C(=O)Nc2ccccc2)C(c2ccncc2)C(C#N)=C(SCC(=O)Nc2ccccc2)N1 (stereo not given)	L major viab 99.5
CCOC(=O)c1ccc(N2CCCCC2)c(NS(=O)(=O)c2cccc(C(F)(F)F)c2)c1	none (no result: MT stabilizer, L major viab)
COc1cc(C(=S)N2CCN(c3cccc(Cl)c3)CC2)ccc1O	MT stabilizer 24, bCat nuc transl 50
CCc1cccc(OCCn2nc(C(=O)O)c3ccccc3c2=O)c1	none
Cc1cc2c(cc1C)N(CC(=O)N1CCCC1)C(=O)CC(c1ccccc1)=N2	none (no result: bCat nuc transl)
Cc1ccc(SCCC(=O)Nc2c(C)n(C)n(-c3ccccc3)c2=O)cc1	none (no result: bCat nuc transl)
CN(C)S(=O)(=O)c1ccc(NC(=O)CSc2nc3ccccc3n2-c2ccccc2)cc1	L major viab 100.1
Cc1ccc(SCC(=O)Nc2ccc(C(=O)Nc3ccc(O)cc3)cc2)cc1	none
COc1ccccc1NC(=S)NCc1cccnc1	L major viab 68
CN1CCN(c2ccc(Cl)cc2NC(=O)C2COc3ccccc3O2)CC1 (stereo not given)	L major viab 99.0
O=C(Nc1cccc(-c2cn3cccnc3n2)c1)c1ccc2c(c1)OCO2	L major viab 97.6
O=C(Nc1ccc2c(c1)OCO2)N1CCN(c2ncc(C(F)(F)F)cc2Cl)CC1	L major viab 68
COc1ccc(N2CCN(C(c3nnnn3C3CCCC3)C(C)C)CC2)cc1 (stereo not given)	none
COc1ccccc1OCC(=O)NN1Cc2ccccc2C1=N	none
CCOC(=O)C1CCN(CCC(=O)Nc2ccccc2Cl)CC1	L major viab 78
Cc1cccc(C)c1NC(=O)NC1CC2CCC(C1)N2Cc1cccs1 (stereo not given)	none
Cc1nc(NC(=O)c2ccccc2)sc1-c1csc(Nc2ccc(Cl)cc2Cl)n1	L major viab 53.9 (no result: bCat nuc transl)
COC(=O)c1ccc(COC(=O)c2ccc(S(=O)(=O)N3CCC(C)CC3)cc2)o1	none
Cc1[nH]n(-c2ccccc2)c(=O)c1C(C[N+](=O)[O-])c1ccc(Br)cc1 (stereo not given)	L major viab 100
O=C(C1CCN(c2ccc(N3CCOCC3)nn2)CC1)N1CCN(c2ccc(F)cc2)CC1	L major viab 96.8
CCNC(=O)c1cc(Cl)ccc1OC	L major viab 56.2 (no result: bCat nuc transl)
Cc1ccc(C23CC4CC(CC(NC(=O)N5CCN(C)CC5)(C4)C2)C3)cc1	L major viab 85
CCN(CC)S(=O)(=O)c1cnccc1N1CCN(c2cccc(Cl)c2)CC1	L major viab 100 (no result: bCat nuc transl)
Cc1nc(S(=O)(=O)N(C)c2ccccc2)c(C#N)c(C)c1Cl	L major viab 72.0 (no result: bCat nuc transl)
N/C(=N\OC(=O)COc1ccc(Br)cc1Cl)c1cccnc1	none (no result: HSV replic up)
COC(=O)C1C(=O)C2=C(CC1C)NC(C)=C(C(=O)OC(C)C)C2c1ccc(OC)c(O)c1 (stereo not given)	none (no result: bCat nuc transl)
CSc1ccc(Cc2ccc(Cl)cc2Cl)nn1	none
Nc1nc(-c2cccc(NS(=O)(=O)c3ccccc3)c2)cs1	L major viab 59.1
Cc1oc2cc3oc(=O)c4c(c3cc2c1C)CCC4	none
CC1=NN(C(=O)CSCc2ccccc2)C(O)(c2ccc(F)cc2)C1 (stereo not given)	L major viab 99
COc1ccc(Cl)cc1C(=O)Nc1ccc(CN2CCCCC2)cc1	L major viab 98.0
CN(C)S(=O)(=O)c1ccc(C(=O)Nc2ccccc2[N+](=O)[O-])cc1	L major viab 65.7
Cn1c(CN2CCN(c3cccc(Cl)c3)CC2)nc2ccccc21	L major viab 68
COc1cc(C)c(S(=O)(=O)N2CCN(C)CC2)cc1C	none
CC(C)(C)N1CSC(=S)N(Cc2ccccc2)C1	L major viab 91
COc1ccc(OCCC(=O)NCCN2CCOCC2)cc1	none
N/C(=N\O)c1ccccc1N1CCCCC1	none
COC(=O)c1ccc(NC(=O)Cc2ccccc2)cc1	L major viab 76
CCN1CCN(CCCN(Cc2ccco2)C(=S)Nc2cc(Cl)ccc2C)CC1	L major viab 72
C=CCNC(=O)CSc1nnc(-c2ccccc2Br)n1-c1cccc(C(F)(F)F)c1	L major viab 79
Cc1cc(NC(=O)CCCSc2nc(-c3ccco3)cc(C(F)(F)F)n2)n(-c2ccccc2)n1	none
COc1cc(NC(=S)Nc2cccc(Cl)c2Cl)c(OC)cc1Cl	L major viab 59
Cc1nc(SC2C=CS(=O)(=O)C2)n[nH]1 (stereo not given)	none (no result: bCat nuc transl)
Cc1cccc(-n2nnnc2SCC(=O)c2cc(C)n(CC3CCCO3)c2C)c1 (stereo not given)	none
COc1ccc(CN2C=C3C(=O)C(C)(OC(=O)C4CCCC4)C(=O)C=C3C=C2c2ccsc2)cc1 (stereo not given)	bCat nuc transl 50 (no result: MT stabilizer, L major viab)
O=S(=O)(Nc1cc(Sc2cccc3cccnc23)c(O)c2ccccc12)c1ccc(F)cc1	L major viab 100.4
Cc1ccc(CC(=O)Nc2ncc([N+](=O)[O-])s2)cc1	none
CCc1ccc(C(=O)COC(=O)C(Cc2ccccc2)NC(=O)c2ccc(Cl)cc2)cc1 (stereo not given)	L major viab 75
CCCCCNCc1ccc(OCc2ccc(Cl)nc2)c(OC)c1	L major viab 100
Cc1ccc2[nH]c(-c3cccc(F)c3)cc(=O)c2c1	MT stabilizer 27 (no result: bCat nuc transl)
COc1ccc(/C(C)=N/N=C(N)N)c(O)c1	none (no result: MT stabilizer, L major viab)
O=C(C1CC(c2ccc(F)cc2)=NO1)N1CCN(Cc2ccccc2)CC1 (stereo not given)	L major viab 88.6 (no result: bCat nuc transl)
Cc1c(NC(=O)c2cccs2)cccc1C(=O)O	L major viab 81.3
CC1N(C)c2cc(NC(=O)c3ccco3)c(P(=O)(Nc3ccc([N+](=O)[O-])cc3)N3CCOCC3)cc2C1(C)C (stereo not given)	L major viab 55.5
CCN(CC)CCOc1cccc(C(C)C)c1	L major viab 83
COc1ccc(C(=O)ON=C2C=C(C)C(=O)C(C)=C2)cc1	L major viab 100
COCCN(C(=S)Nc1c(C)cc(C)cc1C)C(C)c1cccnc1 (stereo not given)	L major viab 89
O=C(COc1ccc([N+](=O)[O-])cc1)NN=C1CCCC1	none (no result: bCat nuc transl)
COCCN(CCOC)S(=O)(=O)c1ccc(OC)cc1	none

Compound activity deposited in PubChem BioAssay by several laboratories.
